# Source: PubChem BioAssay (several laboratories)
# Shown are actives, neighbours in structure and some others; about 2.9% of the full set was active somewhere.
# MEKK2wt PB1 HTS = raises or lowers MEK5 binding to wildtype human MEKK2 PB1 domain; Q9Y2U5; bead flow cytometry, Alexa488-MEK5 binding to MEKK2 WT; actives lie on both sides; binding response (% of control), % at 10 µM; hit rate 1.1% among 290,000; AID 1531; in the data active = binding response below about 67% or above about 130%
# B2AR ag = agonists of human beta-2 adrenergic receptor inducing internalization. P07550. Am2.2-beta2AR cells, FAP receptor internalization, flow cytometry. response, % (test concentration not listed). hit rate 0.43% among 340,000. AID 504454;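 active = response above a set limit, near 3 SD of response in nonfluorescent compounds, cut at about 42% in these data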
# MEKK3 PB1 HTS = raises or lowers MEK5 binding to the human MEKK3 PB1 domain | Q99759 | bead-based flow cytometry, Alexa488-MEK5 binding to MEKK3; actives lie on both sides; 0 = blocked by unlabeled MEK5, 100 = vehicle | binding response (% of control), % at 10 µM | hit rate 1.4% among 290,000 | AID 1529;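 active = binding response more than 3 SD above or below the average of its plate-row segment, actives on both sides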;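 also: Alexa488 bead fluorescence after subtracting the streptavidin-only scavenger bead signal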
# Target sequence (Q99759 whole entry, looked up, the tested form may be a part): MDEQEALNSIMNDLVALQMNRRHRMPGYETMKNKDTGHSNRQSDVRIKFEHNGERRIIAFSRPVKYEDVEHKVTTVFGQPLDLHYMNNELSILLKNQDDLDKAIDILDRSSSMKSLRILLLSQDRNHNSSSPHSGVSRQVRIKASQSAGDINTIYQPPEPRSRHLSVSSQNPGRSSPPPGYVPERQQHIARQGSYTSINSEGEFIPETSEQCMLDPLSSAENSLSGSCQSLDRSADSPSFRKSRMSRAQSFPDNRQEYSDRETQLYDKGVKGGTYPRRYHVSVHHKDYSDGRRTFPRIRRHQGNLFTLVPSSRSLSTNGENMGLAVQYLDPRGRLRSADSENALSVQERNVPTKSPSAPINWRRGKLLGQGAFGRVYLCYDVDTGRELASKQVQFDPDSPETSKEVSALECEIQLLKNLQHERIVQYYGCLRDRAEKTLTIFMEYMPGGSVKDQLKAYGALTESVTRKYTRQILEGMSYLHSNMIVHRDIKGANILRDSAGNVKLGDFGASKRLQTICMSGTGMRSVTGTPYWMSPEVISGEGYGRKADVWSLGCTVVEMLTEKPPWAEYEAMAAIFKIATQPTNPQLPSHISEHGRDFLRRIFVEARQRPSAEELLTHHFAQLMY
# ATG4B inhibitor = ATG4B (human) cysteine protease inhibition; ATG4B cleavage of LC3-PLA2, NBD-HPC fluorescence, 1 h; inhibition, % at 8.33 µM; hit rate 0.51% among 340,000; AID 504462; in the data active = inhibition above about 40%
# MEKK2mut PB1 HTS = signal of MEK5 binding to mutant human MEKK2 PB1 domain. bead flow cytometry, Alexa488-MEK5 binding to MEKK2 mutant. percent response, % at 10 µM. hit rate 0.35% among 290,000. AID 1530; in the data active = percent response above about 24%, passing the limit was not always enough
# Dynein transport = dynein cargo transport inhibition; z-score, hits read low; AID 1381; hit rate 0.47% among 220,000; 3617.4 mouse cells, GR-EGFP nuclear translocation imaging; test concentration mostly 20 µM; stimulated with dexamethasone, 1 µM; hits give low values;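 active = plate z-score of nuclear minus cytoplasmic receptor signal below a set negative limit, without overly bright fluorescence or cell loss, cut at about -3.5 in these data, passing the limit was not always enough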;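 also: z-score of nuclear minus cytoplasmic ring GR-EGFP intensity difference per well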
#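 Buffer or medium: Induction medium lacking tetracycline, stripped serum | Also added: Dexamethasone agonist, 1.0 µM final, for 30 min | Timing: 48 h induction, 1 h compound, 30 min dex at 37 °C | Detection: Formaldehyde fixation, Hoechst nuclear stain, 10x automated fluorescence imaging | Measure: Nuclear versus cytoplasmic GR-EGFP signal, averaged per well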
# MEKK2wt confirm = raises or lowers MEK5 binding to wildtype human MEKK2, retest | shares compounds with MEKK3 PB1 HTS | bead flow cytometry, Alexa488-MEK5 binding to MEKK2 WT; actives lie on both sides | binding response (% of control), % at 10 µM | hit rate 2.4% among 5,900 | AID 1892; in the data active = binding response below about 16% or above about 210%; inactive = in between
# MEKK2mut-MEK5 = signal of MEK5 binding to mutant human MEKK2, retest | percent response, % at 10 µM | bead flow cytometry, Alexa488-MEK5 binding to MEKK2 mutant | shares compounds with MEKK3 PB1 HTS | hit rate 2% among 5,900; in the data active = percent response mostly above about 71%, no sharp cut-off; inactive = mostly below about 38%;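 also: higher means compound restores mutant binding toward wildtype level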
# MEKK3-MEK5 inh = MEKK3-MEK5 PB1 inhibition, single concentration confirmation; shares compounds with MEKK3 PB1 HTS; bead flow cytometry, Alexa488-MEK5 binding to MEKK3; hits give low values; binding response (% of control), % at 10 µM; hit rate 1.8% among 5,900; AID 1894;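 active = binding response below 72% of control, or above a set upper limit, though filed actives all read lower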;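 also: 100% = DMSO only wells and 0% = binding blocked by excess unlabeled MEK5; lower values mean stronger disruption of MEK5 binding to MEKK3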
# * marks the source's active call; other numbers are inactive results; nt = no result given; [ ] = another dose, or the depositor's remark.
SMILES,MEKK2wt PB1 HTS,B2AR ag,MEKK3 PB1 HTS,ATG4B inhibitor,MEKK2mut PB1 HTS,Dynein transport,MEKK2wt confirm,MEKK2mut-MEK5,MEKK3-MEK5 inh
NS(=O)(=O)c1ccc(-c2ccc(/C=C3\SC(=S)N(C4CCS(=O)(=O)C4)C3=O)o2)cc1 (stereo not drawn),56*[inhibitor],-62,78,-9,-31,-1.1,76,-12,98
COC(=O)COc1ccc(S(=O)(=O)N2CCCCCC2)cc1C,107,15,102,-15,6,nt,nt,nt,nt
O=C(CCN=C1NS(=O)(=O)c2ccccc21)NCc1ccccc1F,nt,3,nt,-7,nt,nt,nt,nt,nt
Cc1ccc2nc(N(CCCN(C)C)C(=O)CCc3ccccc3)sc2c1,137,14,139*,1,5,4.6,139,12,102
Cc1oc2ccc(NS(=O)(=O)c3ccccc3)cc2c1C(=O)Nc1ccccc1,94,-1,129*,-3,-1,-0.096,100,0,105
CCOC(=O)/C(C#N)=C\c1cn(C)c2ccccc12,89,-5,98,-9,-9,-0.0015,nt,nt,nt
CC(=O)Nc1ccc(NC(=O)CSc2nnc(N)n2-c2ccccc2)cc1,nt,4,nt,10,nt,nt,nt,nt,nt
CC1CN(C2=NC(=O)/C(=C/c3ccncc3)S2)CC(C)O1 (stereo not drawn),104,1,97,0,1,-1.1,nt,nt,nt
CCNc1ccc(C(=O)N/N=C/c2c(C)nn(-c3ccccc3)c2N2CCCC2)cc1[N+](=O)[O-],107,-7,138*,-3,1,0.66,101,0,102
CCc1ccc(NC(=O)C2CCCN2S(=O)(=O)c2ccc3c(c2)n(C)c(=O)c(=O)n3C)cc1 (stereo not drawn),80,-3,68*[inhibitor],-3,-12,0.28,103,6,104
Cc1ccc(S(=O)(=O)N2CCN(C(C)CC(=O)O)CC2)cc1 (stereo not drawn),3.0*[inhibitor],-5,3.0*[inhibitor],1,2,0.83,99,-1,101
CCOc1ccc(C(=O)NNC(=O)c2cc(S(=O)(=O)N3CCOCC3)ccc2Cl)cc1,nt,-3,nt,-9,nt,nt,nt,nt,nt
COc1ccc(NC(=O)N2CCN(C(=O)c3ccco3)CC2)c(OC)c1,102,-6,101,0,4,nt,nt,nt,nt
Cc1ccc(-n2nnnc2-c2ccccc2)cc1,96,0,96,-2,-2,0.24,nt,nt,nt
COc1ccc(-c2csc(NC(CO)c3nc4ccccc4n3CCCO)n2)cc1 (stereo not drawn),99,-6,92,-9,-1,nt,nt,nt,nt
O=[N+]([O-])c1cccc(-n2nnnc2CN2CCCCCC2)c1,124,-4,122*,-4,5,-1.1,105,-4,101
O=C(COc1ccc(S(=O)(=O)N2CCOCC2)cc1)Nc1cccc([N+](=O)[O-])c1,95,3,94,-7,0,nt,nt,nt,nt
CCN(CC)CCN1C(=O)/C(=C\c2ccc(Cl)c([N+](=O)[O-])c2)SC1=Nc1ccc(OC)cc1,197*,18,109,-9,36*,nt,154,25,108
COC(=O)c1c(NC(=O)c2cccnc2)sc(C)c1C,91,1,90,-4,-7,-0.17,nt,nt,nt
CCOc1ccc(CCNC(=O)CS(=O)Cc2nc(-c3ccccc3C)oc2C)cc1OCC (stereo not drawn),102,-5,100,-15,3,nt,nt,nt,nt
CN(C)CC/C=C1/c2ccccc2Sc2c(O)cc(Cl)cc21,105,2,103,37,10,0.12,nt,nt,nt
CN(CCO)C(=O)c1ccc(-c2nn(C)c(=O)c3ccccc23)cc1,104,2,109,-5,0,0.016,nt,nt,nt
COC1CCN(Cc2cn(Cc3ccccc3)nc2-c2cc3ccccc3o2)CC1,140*,10,85,-4,24,0.75,120,2,98
S=C1NC[C@H](c2ccccc2)N1CCCCC1CCCCC1,85,-5,92,-2,1,-0.28,nt,nt,nt
Cc1cc(C)nc(CCNC(=O)c2cc(COc3c(C)cccc3C)on2)n1,102,-8,99,5,4,nt,nt,nt,nt
SMILES,MEKK2wt PB1 HTS,B2AR ag,MEKK3 PB1 HTS,ATG4B inhibitor,MEKK2mut PB1 HTS,Dynein transport,MEKK2wt confirm,MEKK2mut-MEK5,MEKK3-MEK5 inh
CN(/N=C/c1ccncc1)C1=NCCN1,111,6,110,20,11,nt,nt,nt,nt
O=C1C(=O)N(CCN2CCOCC2)C(c2ccccn2)/C1=C(/O)c1ccccc1 (stereo not drawn),0.0*[inhibitor],4,0.0*[inhibitor],-9,-27,-1.1,108,7,108
Cc1nc(NCCc2ccc(S(N)(=O)=O)cc2)c2c3c(sc2n1)CCC3,97,20,95,5,-2,-0.64,nt,nt,nt
COc1ccccc1C1CC(=O)NC(C)=C1C(=O)OC(C)C (stereo not drawn),54,-3,49*[inhibitor],0,-15,0.12,96,-2,104
N#C/C(=C\C1=C(N2CCOCC2)C(=C\c2ccc(Cl)cc2)/CC1)C(=O)Nc1ccccc1F,nt,-118,7.0*[inhibitor],4,-9,1.5,72,-19,73
CN1CCN(c2cc(N3CCN(C(=O)c4ccco4)CC3)c3c4c(onc24)-c2ccccc2C3=O)CC1,89,19,84,11,5,nt,nt,nt,nt
CC(=O)OCCCNc1cc(Sc2nc3ccccc3s2)c2nonc2c1[N+](=O)[O-],91,-242,92,-4,-5,-3.4,nt,nt,nt
CC(C(=O)Nc1cc([N+](=O)[O-])ccc1Cl)N1CCN(c2ccccc2O)CC1 (stereo not drawn),102,-9,132*,-2,0,-0.57,97,2,98
Nc1ccc(N)c(C(=O)O)c1,25*[inhibitor],7,47*[inhibitor],-8,-58,nt,57,-20,57*
S=C(NCCN(C1CCCCC1)C1CCCC1)Nc1cccc(Cl)c1,134*,21,97,16,12,nt,145,24,107
CCC(C)NCCOCCOc1ccc(F)cc1 (stereo not drawn),3.0*[inhibitor],1,2.0*[inhibitor],10,-21,-0.17,101,-3,99
COc1ccc(S(=O)(=O)NCc2csc(C)n2)cc1OC,105,6,102,0,10,nt,nt,nt,nt
Cc1cc(=O)nc2c3ccccc3n(CC(=O)NC(C)c3ccc4c(c3)OCCO4)n12 (stereo not drawn),101,2,103,2,3,nt,nt,nt,nt
Cc1c([N+](=O)[O-])cc(N2C(=O)C=CC2=O)cc1[N+](=O)[O-],nt,1,nt,-6,nt,nt,nt,nt,nt
